Vif imaging: blocks HIV Vif function; AID 602346; inhibition, % at 7.49 µM; actives 0.35% (n = 340,000); HEK293T cells, Vif self-association by quenched fluorescence, imaging, 24 h; in the data active = inhibition above about 50%, passing the limit was not always enough
MT1-MMP act inh: inhibitors of human MT1-MMP activation | P50281 | HT1080 RFP-PRO-GFP cells, GFP/RFP ratio fluorescence, overnight; percent of plate control window, DMSO zero | GFP/RFP ratio change, % at 20 µM | actives 0.061% (n = 360,000) | AID 651647;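 active = GFP/RFP ratio change of at least 30% with cell ATP level not reduced by more than half and red fluorescence within 50% of control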
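system = RFP-PRO-GFP reporter HT1080 cells | dosing = 20 µM single dose, 1% DMSO | timing = overnight cell settling, then overnight compound exposure, 37 °C, 5% CO2 | read-out basis = GFP/RFP fluorescence ratio | controls = DMSO and RFP-L50D-GFP cell wells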
NR2E3 ag-1: activates human NR2E3 receptor; CHO-S Gal4-NCOR/VP16-NR2E3 two-hybrid, luciferase; inhibition of corepressor binding, % at 3.98 µM; actives 0.35% (n = 360,000); AID 602229;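 active = inhibition above the mean of all tested compounds plus 3 SD, cut at about 70% in these data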;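 note: higher means lower luciferase signal from less NR2E3 corepressor binding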
Target sequence (Q9Y5X4 whole entry, looked up, the tested form may be a part): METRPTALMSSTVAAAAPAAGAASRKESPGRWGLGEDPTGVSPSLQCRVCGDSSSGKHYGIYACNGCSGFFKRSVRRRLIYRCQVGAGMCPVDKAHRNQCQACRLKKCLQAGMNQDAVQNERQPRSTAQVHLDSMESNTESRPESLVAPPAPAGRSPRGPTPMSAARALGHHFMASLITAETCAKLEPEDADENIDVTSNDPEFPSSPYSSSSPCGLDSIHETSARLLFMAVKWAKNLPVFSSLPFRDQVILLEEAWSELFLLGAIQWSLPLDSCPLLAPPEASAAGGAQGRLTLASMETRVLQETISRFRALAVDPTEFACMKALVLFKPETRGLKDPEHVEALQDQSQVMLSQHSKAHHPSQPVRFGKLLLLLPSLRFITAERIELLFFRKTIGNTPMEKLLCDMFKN
NR2E3 ag-2: activates human photoreceptor nuclear receptor NR2E3; Q9Y5X4; GST-NR2E3/biotin-RetCOR TR-FRET, 1536-well; inhibition of corepressor binding, % at 4.78 µM; actives 0.12% (n = 320,000);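 active = percent inhibition above the cutoff of mean plus 3 SD of all tested compounds, set per screening campaign, cut at about 20% in these data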
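system = GST-tagged NR2E3 plus biotinylated RetCOR corepressor | input = 1.35 nM GST-NR2E3 | also added = 7 nM biotin-RetCOR | schedule = 5 h incubation at 4 °C | measured by = TR-FRET with europium anti-GST and streptavidin-D2, 340 nm excitation | read-out = percent loss of FRET ratio relative to control wells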
HCV core dimer: blocks dimerization of HCV core protein; TR-FRET GST/Flag-core106 dimerization, 1536-well; inhibition, % at 5 µM; actives 0.33% (n = 300,000);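 active = inhibition above the mean of all tested compounds plus 3 SD, set per screening campaign, cut at about 45% in these data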
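Assay system: tagged HCV core106 pair (GST and Flag); medium: KF-containing HEPES buffer, pH 7.45, DTT, CHAPS, BSA; also added: Eu donor and XL665 acceptor anti-tag antibodies; dosing: 5 µM single dose; timing: compound-protein-antibody incubation 4 h at 22.5 °C; signal: TR-FRET 671 and 617 nm emission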
DAGLB inh: diacylglycerol lipase beta (human) inhibition; Q8NCG7; HEK293T DAGLB membrane lysate, EnzChek fluorogenic substrate; inhibition, % at 5.17 µM; actives 0.059% (n = 340,000); AID 504411; in the data active = inhibition above about 34%
NR2E3 ag conf: confirmation of human NR2E3 agonists; inhibition, % at 3.98 µM; shares compounds with NR2E3 ag-1; actives 51% (n = 2,300); CHO-S mammalian two-hybrid NR2E3-NCOR, luciferase luminescence;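 active = average inhibition above a cutoff equal to the mean inhibition of all tested compounds plus one SD, cut at about 70% in these data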
GAL4-VP16 luc: reduces GAL4-VP16 reporter signal in NR2E3 counterscreen; shares compounds with NR2E3 ag-1; CHO-S GAL4-VP16 luciferase reporter, luminescence; inhibition, % at 3.98 µM; actives 29% (n = 2,300);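 active = mean inhibition above a cutoff equal to the average over all tested compounds plus one standard deviation, cut at about 70% in these data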;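 note: luciferase from a UAS reporter driven by GAL4-VP16 transactivation; higher means less reporter light so more repression of VP16 activity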
Each line names hits and unclear results; the compound was inactive in the other large screens (follow-up assays come after a bar, where shown). Only some compounds are listed: those with a hit (about 1.1% of all), similar ones and a draw of the others.

Cc1cccc(Nc2nc(NCc3ccco3)c3ccccc3n2)c1	NR2E3 ag-1 74 | NR2E3 ag conf 100 | GAL4-VP16 luc 87
COC(=O)CCC(=O)OC1(C)C(=O)C=C2C=C(C3CC3)N(c3cccc(C#N)c3)C=C2C1=O (stereo unspecified)	none
O=C1Nc2cc(C(=O)N3CCN(c4ccccc4F)CC3)ccc2NC1CSCc1ccccc1F (stereo unspecified)	none (no result: Vif imaging, MT1-MMP act inh, NR2E3 ag-1, DAGLB inh)
CCc1ccc(OC)c(S(=O)(=O)Nc2ccc(Cc3ccncc3)cc2)c1	NR2E3 ag-1 99 | NR2E3 ag conf 86 | GAL4-VP16 luc 74
Cc1cccc(N2CCN(S(=O)(=O)c3ccc4c(c3)NC(=O)C(C)S4)CC2)c1C (stereo unspecified)	none | NR2E3 ag conf inactive | GAL4-VP16 luc inactive
CCN(C(=S)Nc1ccc(Oc2ccccc2)cc1)c1ccccc1	none
Clc1c(Cl)c(Cl)c2n[nH]nc2c1Cl	none | NR2E3 ag conf 96.4 | GAL4-VP16 luc 80.9
CC(=NNC(=S)N(Cc1ccccn1)Cc1ccccn1)c1cnccn1	none (no result: NR2E3 ag-2, HCV core dimer)
O=S(=O)(NN=C1CCCCCCC1)c1ccccc1	none (no result: NR2E3 ag-2, HCV core dimer)
Cc1ccccc1C(=O)NNC(=S)NC(=O)c1ccc(Cl)cc1Cl	none
COc1ccccc1CNC(=O)C[C@H]1CC[C@@H]2[C@H](COC[C@H](O)CN2Cc2ccc3c(c2)OCO3)O1	none (no result: Vif imaging, NR2E3 ag-1, NR2E3 ag-2, HCV core dimer, DAGLB inh)
CC(O)(c1cccnc1)c1nc(-c2ccc(F)c(Cl)c2)cs1 (stereo unspecified)	none (no result: NR2E3 ag-2, HCV core dimer, DAGLB inh) | NR2E3 ag conf inactive | GAL4-VP16 luc inactive
Cc1cc(/C=N/n2cnnc2)c(C)n1-c1ccc(OCc2ccc(Cl)cc2Cl)cc1	NR2E3 ag-1 111 | NR2E3 ag conf 98 | GAL4-VP16 luc 89
COc1ccc(C2=NN(C(=O)CSc3nc(=O)n4cc(C)ccc4n3)C(c3ccc(C)cc3)C2)cc1 (stereo unspecified)	none
CSc1ccc(CN2CCC(n3nccc3NC(=O)c3ccccc3C)CC2)cc1	none
Cc1cccc(N2CCN(C(=O)CSCc3c(C)noc3C)CC2)c1C	none | NR2E3 ag conf 87 | GAL4-VP16 luc inactive
Cc1nc(=S)c2ccccc2[nH]1	none
c1ccc2c(c1)[nH]c1c(N3CCC4(CC3)OCCO4)ncnc12	Vif imaging inconclusive
O=C(O)C1C2C=CC(C2)C1C(=O)Nc1ccc2c(c1)OCCO2 (stereo unspecified)	none | NR2E3 ag conf inactive | GAL4-VP16 luc inactive
Cc1onc(NC(=O)c2ccc(Cl)cc2Cl)c1Br	none
COc1ccc(NS(=O)(=O)c2ccc3oc(SC)nc3c2)cc1	NR2E3 ag-1 74.2 | NR2E3 ag conf inactive | GAL4-VP16 luc inactive
Clc1ccc2c(NCc3ccco3)ncnc2c1	none | NR2E3 ag conf inactive | GAL4-VP16 luc inactive
c1ccc2c(c1)oc1c(NCc3ccc4c(c3)OCO4)ncnc12	NR2E3 ag-1 73 (no result: Vif imaging) | NR2E3 ag conf 90 | GAL4-VP16 luc 75
Cn1cccc1/C=C1\SC(=S)N(NC(=O)c2cccc(Cl)c2)C1=O	none
NC(=S)N/N=C/c1c(O)ccc2ccccc12	NR2E3 ag-1 75 | NR2E3 ag conf inactive | GAL4-VP16 luc inactive
CCCCCCCCCCOC(=O)Cn1c(COc2ccccc2OC)[n+](C)c2ccccc21	none | NR2E3 ag conf 95 | GAL4-VP16 luc inactive
CCOC(=O)N1CCN(C(C(=O)NC2CCCC2)C(C)C)CC1 (stereo unspecified)	none (no result: Vif imaging, NR2E3 ag-1, NR2E3 ag-2, HCV core dimer, DAGLB inh)
O=C(O)C1CCCCC1C(=O)Nc1ccc2c(c1)OCCO2 (stereo unspecified)	none (no result: Vif imaging) | NR2E3 ag conf inactive | GAL4-VP16 luc inactive
CC(=NNC(=S)N1CC2CCC(CC2)C1)c1ccccn1	NR2E3 ag-1 87 (no result: NR2E3 ag-2, HCV core dimer) | NR2E3 ag conf inactive | GAL4-VP16 luc inactive
Cc1cc(C)n(-c2ccccc2C#N)n1	none
CC1CCCC2(C1)NC(=S)N(c1ccccc1)N2 (stereo unspecified)	none
CCCC(=O)N1CCN(c2ccc(NC(=O)c3ccc([N+](=O)[O-])o3)cc2)CC1	none (no result: NR2E3 ag-2, HCV core dimer) | NR2E3 ag conf inactive | GAL4-VP16 luc inactive

High-throughput results deposited in PubChem BioAssay by several laboratories.
